Residue numbers refer to the chain shown, from its start. Names and notes keep the numbering of the source.

For assay [1], the target named is T1, Ubr1 (Saccharomyces cerevisiae, UniProt P19812). Description: In vitro Ubr1-dependent ubiquitination assay. Type of assay: biochemical. The note with it: n = 2. Put shortly:
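Multi-turnover reaction at 30 °C in 50 mM HEPES pH 7.5, 0.15 M NaCl, 10 mM MgCl2, 5 mM ATP. It contained 0.1 µM Uba1, 4 µM Ubc2, 0.25 µM Ubr1 (wild-type or mutant at the same level), 80 µM Ub and 5 µM substrate. Substrate was Degron or Ub-Degron labelled at an added C-terminal Cys with fluorescein-5-maleimide. Reactions were stopped in SDS sample buffer and resolved by SDS-PAGE with fluorescence imaging.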

The target of the next assay is T2, Ubc2 (Saccharomyces cerevisiae, UniProt P06104).
T2 sequence (P06104 1-172): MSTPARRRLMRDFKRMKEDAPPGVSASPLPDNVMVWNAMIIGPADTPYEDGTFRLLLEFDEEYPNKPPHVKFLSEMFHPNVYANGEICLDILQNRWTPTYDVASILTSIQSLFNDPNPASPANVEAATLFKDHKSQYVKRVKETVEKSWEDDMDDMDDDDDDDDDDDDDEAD
Description: Accessibility of the catalytic cysteine. Type of assay: biochemical. The note with it: fluorescein-5-maleimide, presence or absence of synthetic U2BR peptide; average fluorescence, n = 2.

Assay [2] concerns the target T1, Ubr1. The assay can be described thus: Single-turnover pulse-chase Ub transfer, elongation step. It is filed as biochemical. The note with it: 0.5 μM Ubr1, 30 °C, 5 min, n = 2.
Assay [3] concerns the target T3, Ubc2 (Saccharomyces cerevisiae), wild type (Saccharomyces cerevisiae, UniProt P06104 3-152).
T3 sequence: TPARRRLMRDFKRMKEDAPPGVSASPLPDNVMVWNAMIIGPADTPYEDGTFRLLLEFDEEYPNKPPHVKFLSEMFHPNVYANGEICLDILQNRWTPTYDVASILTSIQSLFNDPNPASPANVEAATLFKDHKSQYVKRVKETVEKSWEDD
Description: ITC.

T1 sequence (P19812 whole entry, one chain of several): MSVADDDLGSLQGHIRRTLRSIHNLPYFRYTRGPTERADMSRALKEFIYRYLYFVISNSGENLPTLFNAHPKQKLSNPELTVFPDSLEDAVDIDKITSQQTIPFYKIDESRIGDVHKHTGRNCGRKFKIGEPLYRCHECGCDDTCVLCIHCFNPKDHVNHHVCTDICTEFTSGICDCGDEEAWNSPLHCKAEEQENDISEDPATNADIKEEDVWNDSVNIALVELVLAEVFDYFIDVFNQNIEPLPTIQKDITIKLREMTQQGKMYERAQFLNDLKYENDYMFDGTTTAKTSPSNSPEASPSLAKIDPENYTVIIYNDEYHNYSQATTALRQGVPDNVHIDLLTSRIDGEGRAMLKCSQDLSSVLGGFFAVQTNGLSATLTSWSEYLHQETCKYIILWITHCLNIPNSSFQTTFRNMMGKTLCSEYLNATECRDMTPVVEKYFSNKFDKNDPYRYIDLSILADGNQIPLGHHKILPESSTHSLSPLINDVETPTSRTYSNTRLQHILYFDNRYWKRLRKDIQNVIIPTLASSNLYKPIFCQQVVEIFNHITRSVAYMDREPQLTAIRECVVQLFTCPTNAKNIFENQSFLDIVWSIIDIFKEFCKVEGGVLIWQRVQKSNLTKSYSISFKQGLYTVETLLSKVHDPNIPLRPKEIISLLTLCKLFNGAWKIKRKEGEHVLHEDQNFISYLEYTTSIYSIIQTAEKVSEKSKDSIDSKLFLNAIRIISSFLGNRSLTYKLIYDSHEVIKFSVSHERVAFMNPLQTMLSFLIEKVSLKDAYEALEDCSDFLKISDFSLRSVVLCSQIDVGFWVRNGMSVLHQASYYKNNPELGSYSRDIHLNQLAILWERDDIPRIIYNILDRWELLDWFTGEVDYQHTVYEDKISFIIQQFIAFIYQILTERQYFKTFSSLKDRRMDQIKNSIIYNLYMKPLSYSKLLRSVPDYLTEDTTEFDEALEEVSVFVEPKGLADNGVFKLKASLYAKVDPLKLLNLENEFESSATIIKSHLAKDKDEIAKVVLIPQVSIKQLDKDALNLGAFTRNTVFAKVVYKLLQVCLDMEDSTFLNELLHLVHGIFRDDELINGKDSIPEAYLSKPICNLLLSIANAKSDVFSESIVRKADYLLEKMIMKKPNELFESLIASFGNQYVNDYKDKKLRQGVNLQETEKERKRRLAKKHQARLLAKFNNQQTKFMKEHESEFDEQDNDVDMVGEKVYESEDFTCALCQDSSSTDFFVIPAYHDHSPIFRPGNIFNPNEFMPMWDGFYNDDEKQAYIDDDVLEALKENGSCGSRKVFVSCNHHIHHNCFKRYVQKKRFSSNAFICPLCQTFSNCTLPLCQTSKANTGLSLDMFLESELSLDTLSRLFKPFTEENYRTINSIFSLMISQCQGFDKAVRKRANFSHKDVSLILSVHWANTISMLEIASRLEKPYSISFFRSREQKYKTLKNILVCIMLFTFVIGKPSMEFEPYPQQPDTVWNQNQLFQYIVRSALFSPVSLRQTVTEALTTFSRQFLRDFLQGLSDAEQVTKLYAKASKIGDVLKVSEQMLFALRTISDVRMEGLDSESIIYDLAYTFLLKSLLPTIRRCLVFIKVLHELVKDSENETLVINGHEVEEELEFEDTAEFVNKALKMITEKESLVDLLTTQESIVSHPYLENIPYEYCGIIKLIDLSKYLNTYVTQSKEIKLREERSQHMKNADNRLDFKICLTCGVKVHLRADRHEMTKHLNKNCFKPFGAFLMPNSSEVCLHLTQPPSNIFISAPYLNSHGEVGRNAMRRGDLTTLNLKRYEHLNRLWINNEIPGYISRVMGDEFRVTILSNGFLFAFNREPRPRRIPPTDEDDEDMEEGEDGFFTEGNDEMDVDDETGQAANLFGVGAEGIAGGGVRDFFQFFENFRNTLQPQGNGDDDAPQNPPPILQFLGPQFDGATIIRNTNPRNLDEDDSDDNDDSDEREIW

For the molecule “U2BR peptide: free U2BR peptide (Ubr1 1165-1200), Ubc2 binding region (KERKRRLAKKHQARLLAKFNNQQTKFMKEHESEFDE; UniProt P19812 1165-1200, looked up, fragment)”, the “inhibition of polyubiquitination by free U2BR peptide” value with Ubr1 [1] (increasing concentrations of synthetic U2BR peptide) is given as “inhibited polyubiquitination in a dose-dependent manner”. The “accessibility of the catalytic cysteine (C88) of Ubc2” value with Ubc2 is “decreased”.

Take “UBLM mutant: Ubr1 Ub binding loop mutant H678A/V679A/L680A/H681A”: the monoubiquitinated product result in the assay with Ubr1 [1] (Hs-Type-1 Degron and Type-2 Degron as substrates) is listed as “accumulation of monoubiquitinated product”. For the same molecule, the “Ub transfer to Degron versus Ub-Degron” value in the assay with Ubr1 [1] (UBLM mutant of Ubr1) is given as “transferred more Ub to Degron than to Ub-Degron”. Also, the “polyubiquitination of Degron and Ub-Degron (effect of mutation)” value with Ubr1 [1] (fluorescent Degron and Ub-Degron, 30 °C, pH 7.5) was “substantially reduced”. Also, the “transfer of fluorescent Ub from Ubc2 to Ub-Degron” value in the assay with Ubr1 [2] was “failed to transfer fluorescent Ub from Ubc2 to Ub-Degron”.

Consider KERKRRLAKKHQARLLAKFNNQQTKFMKEHESEFDE (peptide, UniProt P19812 1165-1200, looked up) [U2BR peptide (Ubr1 1165-1200)], for which, in assay [3], binding was characterised by a dissociation constant (Kd) of 143 ± 45 nM.

B1: N65A: N65A mutation of Ubc2 (protein, UniProt P06104 1-172, looked up, variant N65A)
Ubiquitin-conjugating enzyme …: T2 sequence (P06104 1-172) with N65A
In the case of B1, in the assay with Ubr1 [1] (Ubc2 N65A mutation), the “amount of polyubiquitinated Degron” value is listed as “increased the amount of polyubiquitinated Degron”.

B2: Ubc2 (C88S): catalytically inactive Ubc2 (protein)
chain: T3 sequence with C86S
modifications: left off: His tag, N-terminal, state not stated
For B2, the “inhibitory effect of pre-mixed inactive Ubc2 on ubiquitination” value with Ubr1 [1] (increasing doses up to 12.5 μM pre-mixed with Ubr1 and Degron, then wild-type Ubc2 at 4 μM) was “Minimal inhibitory effects”.
